{"source": "ChEMBL document CHEMBL3627613", "about": "“4-Aminoquinoline derivatives as novel Mycobacterium tuberculosis GyrB inhibitors: Structural optimization, synthesis and biological evaluation” (Eur J Med Chem, 2015)", "key": {"[1]": {"biological_target": "DNA gyrase subunit B (Mycobacterium smegmatis) (UniProt P0C559)", "sequence (P0C559 2-675 limits assumed)": "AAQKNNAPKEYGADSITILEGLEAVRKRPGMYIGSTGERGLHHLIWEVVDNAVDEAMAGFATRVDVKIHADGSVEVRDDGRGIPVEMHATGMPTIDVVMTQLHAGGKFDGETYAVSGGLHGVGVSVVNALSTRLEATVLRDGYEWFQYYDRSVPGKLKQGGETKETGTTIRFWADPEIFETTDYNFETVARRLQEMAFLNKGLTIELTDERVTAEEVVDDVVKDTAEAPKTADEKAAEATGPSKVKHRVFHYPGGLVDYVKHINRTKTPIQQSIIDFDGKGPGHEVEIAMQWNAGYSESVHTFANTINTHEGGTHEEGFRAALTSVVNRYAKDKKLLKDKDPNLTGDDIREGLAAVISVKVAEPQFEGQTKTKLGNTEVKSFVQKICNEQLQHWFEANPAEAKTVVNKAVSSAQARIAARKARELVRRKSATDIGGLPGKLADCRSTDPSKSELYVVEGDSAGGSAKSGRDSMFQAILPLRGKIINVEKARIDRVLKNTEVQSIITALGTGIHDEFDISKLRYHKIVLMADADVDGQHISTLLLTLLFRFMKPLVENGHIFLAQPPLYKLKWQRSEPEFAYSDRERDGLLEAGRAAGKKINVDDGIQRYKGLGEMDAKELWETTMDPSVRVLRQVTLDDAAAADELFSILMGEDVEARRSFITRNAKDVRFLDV", "experiment": "Binding affinity to Mycobacterium smegmatis DNA gyrase B assessed as changing in melting temperature of the protein-ligand complex by differential scanning fluorometry", "settings": "Mycolicibacterium smegmatis", "procedure,_shortened": "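His-tagged M. smegmatis GyrB expressed in E. coli BL21(DE3)pLysS and Ni-NTA purified, used at 2 mg/mL. Native protein and protein-ligand complex heated from 25 to 95 °C in 0.1 °C steps with 50X SYPRO orange. Read-out is the Tm shift of the complex relative to native protein.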"}, "[2]": {"biological_target": "DNA gyrase subunit A/DNA gyrase subunit B (Mycobacterium tuberculosis (strain ATCC 25618 / H37Rv), UniProt P9WG45+P9WG47)", "sequence (P9WG45 whole entry)": "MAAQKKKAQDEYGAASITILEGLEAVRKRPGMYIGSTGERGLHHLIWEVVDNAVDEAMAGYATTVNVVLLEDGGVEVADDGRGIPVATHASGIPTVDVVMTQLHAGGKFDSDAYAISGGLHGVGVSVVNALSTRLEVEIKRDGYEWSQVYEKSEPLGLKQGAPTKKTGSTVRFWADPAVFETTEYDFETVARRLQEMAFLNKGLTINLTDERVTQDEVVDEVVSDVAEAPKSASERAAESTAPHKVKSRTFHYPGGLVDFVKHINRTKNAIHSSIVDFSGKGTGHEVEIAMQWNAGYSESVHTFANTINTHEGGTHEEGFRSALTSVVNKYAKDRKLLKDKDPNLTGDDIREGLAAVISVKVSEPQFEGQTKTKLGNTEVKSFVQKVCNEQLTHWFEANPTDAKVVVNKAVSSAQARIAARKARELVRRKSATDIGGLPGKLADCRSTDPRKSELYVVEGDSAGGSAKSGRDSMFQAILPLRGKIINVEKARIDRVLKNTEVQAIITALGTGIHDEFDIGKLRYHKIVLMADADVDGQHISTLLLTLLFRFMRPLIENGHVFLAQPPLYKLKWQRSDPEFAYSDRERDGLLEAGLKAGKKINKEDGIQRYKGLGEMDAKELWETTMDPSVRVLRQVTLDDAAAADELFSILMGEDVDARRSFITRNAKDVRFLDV", "sequence (P9WG47 whole entry)": "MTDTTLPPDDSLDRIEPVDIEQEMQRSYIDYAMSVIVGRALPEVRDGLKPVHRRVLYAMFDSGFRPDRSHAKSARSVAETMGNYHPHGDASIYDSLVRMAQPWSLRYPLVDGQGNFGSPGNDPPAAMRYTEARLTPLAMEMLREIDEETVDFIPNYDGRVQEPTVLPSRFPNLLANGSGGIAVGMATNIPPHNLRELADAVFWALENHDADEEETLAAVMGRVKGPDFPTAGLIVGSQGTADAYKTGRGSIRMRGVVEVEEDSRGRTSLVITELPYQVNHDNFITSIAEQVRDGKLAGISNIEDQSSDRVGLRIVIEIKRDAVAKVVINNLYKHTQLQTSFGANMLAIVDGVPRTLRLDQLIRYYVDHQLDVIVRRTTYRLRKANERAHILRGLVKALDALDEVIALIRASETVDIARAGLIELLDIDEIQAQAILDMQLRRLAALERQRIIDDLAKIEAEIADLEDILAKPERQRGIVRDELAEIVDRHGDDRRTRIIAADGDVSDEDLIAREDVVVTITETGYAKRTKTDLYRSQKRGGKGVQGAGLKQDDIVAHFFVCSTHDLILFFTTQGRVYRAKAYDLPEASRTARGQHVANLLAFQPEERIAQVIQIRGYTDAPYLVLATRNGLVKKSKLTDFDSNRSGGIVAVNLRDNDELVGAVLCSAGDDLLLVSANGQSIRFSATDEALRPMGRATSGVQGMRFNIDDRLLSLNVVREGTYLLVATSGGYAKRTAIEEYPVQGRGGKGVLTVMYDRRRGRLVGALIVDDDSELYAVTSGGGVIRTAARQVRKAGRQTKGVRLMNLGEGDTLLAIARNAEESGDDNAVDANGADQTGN", "experiment": "Inhibition of DNA gyrase GyrA/GyrB in Mycobacterium tuberculosis incubated for 30 mins assessed as reduction in supercoiling of relaxed relaxed pBR322 DNA by ethidium bromide staining based agarose gel electrophoresis method"}, "DNA gyrase subunit B": {"biological_target": "DNA gyrase subunit B (Mycobacterium smegmatis, UniProt P0C559)", "sequence (P0C559 whole entry)": "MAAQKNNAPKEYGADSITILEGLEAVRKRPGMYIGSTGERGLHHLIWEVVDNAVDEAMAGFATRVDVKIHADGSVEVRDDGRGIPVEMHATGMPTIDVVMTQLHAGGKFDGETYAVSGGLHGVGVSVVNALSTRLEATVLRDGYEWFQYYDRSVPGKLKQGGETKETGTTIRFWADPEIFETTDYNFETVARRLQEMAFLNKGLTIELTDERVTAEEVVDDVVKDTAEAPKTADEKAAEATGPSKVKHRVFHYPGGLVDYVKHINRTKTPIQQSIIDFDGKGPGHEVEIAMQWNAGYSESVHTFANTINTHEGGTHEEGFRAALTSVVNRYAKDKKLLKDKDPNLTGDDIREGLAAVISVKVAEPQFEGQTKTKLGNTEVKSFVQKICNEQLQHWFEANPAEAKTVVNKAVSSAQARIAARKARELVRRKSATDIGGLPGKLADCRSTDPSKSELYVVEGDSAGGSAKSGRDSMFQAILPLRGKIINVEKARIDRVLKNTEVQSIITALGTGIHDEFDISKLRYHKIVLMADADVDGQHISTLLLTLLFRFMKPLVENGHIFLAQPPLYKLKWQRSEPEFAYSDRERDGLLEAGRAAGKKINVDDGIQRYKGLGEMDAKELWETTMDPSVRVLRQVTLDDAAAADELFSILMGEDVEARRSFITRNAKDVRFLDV", "experiment": "Inhibition of Mycobacterium smegmatis DNA gyrase B expressed in Escherichia coli BL21 (DE3) pLysS cells assessed as reduction in ATPase activity incubated for 100 mins by inorganic phosphate detection assay", "parameters": "species or system Mycolicibacterium smegmatis"}, "[3]": {"biological_target": "DNA gyrase subunit B (Escherichia coli) (UniProt P0AES6)", "experiment": "Inhibition of Escherichia coli Inspiralis DNA gyrase B assessed as reduction in ATPase activity at 100 uM incubated for 100 mins by inorganic phosphate detection assay"}, "[4]": {"system": "Mycobacterium tuberculosis", "experiment": "Antimycobacterial activity against Mycobacterium tuberculosis H37Rv assessed as growth inhibition incubated for 7 days by microplate alamar blue assay", "type": "functional", "settings": "168 h", "procedure,_shortened": "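M. tuberculosis H37Rv inoculum from fresh LJ medium, resuspended in 7H9 broth (0.1% casitone, 0.5% glycerol, OADC), set to McFarland No. 1 and diluted 1:20. Two-fold serial compound dilutions in 7H9-S, with growth and sterile controls. Incubated 7 days at 37 °C, then alamar blue overnight. MIC is the lowest concentration preventing the blue-to-pink colour change.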"}, "[5]": {"experiment": "Cytotoxicity against mouse RAW264.7 cells assessed as inhibition of cell viability at 50 uM incubated for 48 hrs at 37 degC by MTT assay relative to control", "type": "cell-based", "settings": "read-out: INH", "procedure,_shortened": "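RAW 264.7 mouse macrophages, 5×10^5 cells per well, exposed to compound for 48 h at 37 °C under 5% CO2. MTT added 4 h before the end. Formazan dissolved in DMSO and absorbance read at 560 nm against blank. Triplicates, run twice.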"}, "[6]": {"biological_target": "DNA gyrase subunit B (Staphylococcus aureus) (UniProt P0A0K8)", "sequence (P0A0K8 2-644 limits assumed)": "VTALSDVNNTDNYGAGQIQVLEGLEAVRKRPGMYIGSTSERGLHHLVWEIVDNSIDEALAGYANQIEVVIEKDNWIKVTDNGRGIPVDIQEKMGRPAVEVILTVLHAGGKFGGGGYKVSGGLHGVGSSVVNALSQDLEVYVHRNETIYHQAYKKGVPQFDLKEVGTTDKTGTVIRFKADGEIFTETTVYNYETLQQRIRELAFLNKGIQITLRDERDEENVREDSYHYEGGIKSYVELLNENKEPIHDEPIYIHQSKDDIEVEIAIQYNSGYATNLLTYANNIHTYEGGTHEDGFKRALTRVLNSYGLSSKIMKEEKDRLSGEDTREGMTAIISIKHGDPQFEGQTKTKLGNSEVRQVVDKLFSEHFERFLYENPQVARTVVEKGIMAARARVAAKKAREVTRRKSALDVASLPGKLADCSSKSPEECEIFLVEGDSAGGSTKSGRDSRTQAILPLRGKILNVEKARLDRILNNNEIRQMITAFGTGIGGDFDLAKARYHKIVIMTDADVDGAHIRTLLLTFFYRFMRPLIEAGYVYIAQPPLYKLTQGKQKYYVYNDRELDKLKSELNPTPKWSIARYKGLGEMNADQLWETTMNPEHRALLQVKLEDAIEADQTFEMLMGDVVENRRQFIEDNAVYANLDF", "experiment": "Inhibition of Staphylococcus aureus DNA gyrase B assessed as reduction in ATPase activity at 100 uM incubated for 100 mins by inorganic phosphate detection assay"}}, "note": "pIC50: −log10 of the molar value. The source made the active and inactive calls. The calls are words filed in the database; no cut-off is given here.", "data": [{"smiles": "CCN1CCN(CCCOc2ccc(Nc3c(C(=O)O)cnc4ccc(OC)cc34)cc2)CC1", "values": [{"measurement": "ΔTm", "setting": "[1]", "value": 3.3, "unit": "°C"}, {"measurement": "pIC50", "setting": "[2]", "value": 6.20}, {"measurement": "pIC50", "setting": "DNA gyrase subunit B", "value": 6.07}, {"measurement": "inhibition", "setting": "[3]", "value": "inactive"}, {"measurement": "MIC", "setting": "[4]", "value": 3.3, "unit": "µM"}, {"measurement": "cytotoxicity at 48 h, 50 µM", "setting": "[5]", "value": 0.66, "unit": "%"}, {"measurement": "inhibition", "setting": "[6]", "value": "inactive"}]}]}
